According to ChEMBL document CHEMBL1157295, “Polyacylated oligosaccharides from medicinal Mexican morning glory species as antibacterials and inhibitors of multidrug resistance in Staphylococcus aureus” (2006):
Values after ≈ are worked out from the molar mass of the structure shown.

Legend:
Format in all cases: functional
Staphylococcus aureus [1] = test: Antimicrobial activity against TetK multidrug efflux pump possessing Staphylococcus aureus XU-212 by standard microdilution method
Outline: (§1)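 Broth microdilution per NCCLS guidelines, at least in duplicate, in cation-adjusted Mueller-Hinton broth (20 mg/L Ca2+, 10 mg/L Mg2+). Strains were grown first on nutrient agar. Inoculum of 5 × 10^5 cfu was set in 0.9% saline against a McFarland standard. Compounds were dissolved in DMSO and given as 2-fold serial dilutions, final 1–512 µg/mL, with at most 3.125% v/v DMSO. MIC is the lowest concentration showing no visible growth.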

Staphylococcus aureus [2] = test: Antimicrobial activity against epidemic methicillin-resistant Staphylococcus aureus 15 by standard microdilution method
Outline: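 Broth microdilution following NCCLS guidelines, at least in duplicate, against EMRSA-15 (mecA) precultured on nutrient agar. Medium was cation-adjusted Mueller-Hinton broth with 20 mg/L Ca2+ and 10 mg/L Mg2+. Inoculum was 5 × 10^5 cfu in 0.9% saline, set against a McFarland standard. Compounds were dissolved in DMSO (final ≤3.125% v/v) and tested at 1–512 µg/mL in 2-fold series. MIC was the lowest concentration with no visible growth.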

Staphylococcus aureus [3] = test: Antimicrobial activity against Staphylococcus aureus ATCC 25923 by standard microdilution method; outline: as §1

SMILES	MIC (Staphylococcus aureus [1])	MIC (Staphylococcus aureus [2])	MIC (Staphylococcus aureus [3])
CCn1cc(C(=O)O)c(=O)c2cc(F)c(N3CCNCC3)cc21 [NORFLOXACIN]	16 µg/mL (≈ 50.1 µM)	0.5 µg/mL (≈ 1.57 µM)	2 µg/mL (≈ 6.26 µM)
C/C=C(\C)C(=O)O[C@H]1[C@H](O)[C@@H](O)[C@H](O[C@@H]2[C@H]3OC(=O)CCCCCCCCC[C@H](CCCCC)O[C@@H]4O[C@H](C)[C@@H](O)[C@H](O)[C@H]4O[C@@H]4O[C@H](CO)[C@@H](OC(=O)[C@H](C)[C@@H](C)O)[C@H](O)[C@H]4O[C@H](O[C@H]2C)[C@@H]3OC(=O)[C@@H](C)CC)O[C@@H]1C [ORIZABIN IX]	> 512 µg/mL	256 µg/mL (≈ 228 µM)	> 512 µg/mL
C/C=C(\C)C(=O)O[C@H]1[C@H](O)[C@@H](O)[C@H](O[C@@H]2[C@H]3OC(=O)CCCCCCCCC[C@H](CCCCC)O[C@@H]4O[C@H](C)[C@@H](O)[C@H](O)[C@H]4O[C@@H]4O[C@H](COC(=O)[C@@H](C)[C@H](C)O)[C@@H](O)[C@H](O)[C@H]4O[C@H](O[C@H]2C)[C@@H]3OC(=O)C(C)C)O[C@@H]1C [ORIZABIN XIII]	32 µg/mL (≈ 28.9 µM)	8 µg/mL (≈ 7.22 µM)	8 µg/mL (≈ 7.22 µM)
C/C=C(\C)C(=O)O[C@H]1[C@H](O)[C@@H](O)[C@H](O[C@@H]2[C@H]3OC(=O)CCCCCCCCC[C@H](CCCCC)O[C@@H]4O[C@H](C)[C@@H](O)[C@H](O)[C@H]4O[C@@H]4O[C@H](COC(=O)[C@H](C)[C@@H](C)O)[C@@H](O)[C@H](O)[C@H]4O[C@H](O[C@H]2C)[C@@H]3OC(=O)C(C)C)O[C@@H]1C [ORIZABIN XII]	> 512 µg/mL	512 µg/mL (≈ 462 µM)	> 512 µg/mL
C/C=C(\C)C(=O)O[C@H]1[C@H](O)[C@@H](O)[C@H](O[C@@H]2[C@H]3OC(=O)CCCCCCCCC[C@H](CCCCC)O[C@@H]4O[C@H](C)[C@@H](O)[C@H](O)[C@H]4O[C@@H]4O[C@H](COC(=O)[C@@H](C)CC)[C@@H](O)[C@H](O)[C@H]4O[C@H](O[C@H]2C)[C@@H]3OC(=O)[C@H](C)[C@@H](C)O)O[C@@H]1C [ORIZABIN XIV]	64 µg/mL (≈ 57.1 µM)	8 µg/mL (≈ 7.13 µM)	16 µg/mL (≈ 14.3 µM)
CCCCC[C@H]1CCCCCCCCCC(=O)O[C@@H]2[C@@H](O[C@@H]3O[C@H](C)[C@@H](OC(=O)[C@@H](C)CC)[C@H](O)[C@H]3O)[C@H](C)O[C@@H](O[C@H]3[C@H](O[C@H]4[C@H](O1)O[C@H](C)[C@@H](O)[C@@H]4O)O[C@H](COC(=O)[C@@H](C)CC)[C@@H](O)[C@@H]3O)[C@@H]2OC(=O)[C@@H](C)[C@H](C)O [ORIZABIN XIX]	512 µg/mL (≈ 456 µM)	256 µg/mL (≈ 228 µM)	128 µg/mL (≈ 114 µM)
C/C=C(\C)C(=O)O[C@H]1[C@H](O)[C@@H](O)[C@H](O[C@@H]2[C@H]3OC(=O)CCCCCCCCC[C@H](CCCCC)O[C@@H]4O[C@H](C)[C@@H](O)[C@H](O)[C@H]4O[C@@H]4O[C@H](COC(=O)C(C)C)[C@@H](O)[C@H](O)[C@H]4O[C@H](O[C@H]2C)[C@@H]3OC(=O)[C@@H](C)[C@H](C)O)O[C@@H]1C [ORIZABIN XI]	32 µg/mL (≈ 28.9 µM)	4 µg/mL (≈ 3.61 µM)	16 µg/mL (≈ 14.4 µM)
CCCCC[C@H]1CCCCCCCCCC(=O)O[C@@H]2[C@@H](O[C@@H]3O[C@H](C)[C@@H](OC(=O)[C@@H](C)CC)[C@H](O)[C@H]3O)[C@H](C)O[C@@H](O[C@H]3[C@H](O[C@H]4[C@H](O1)O[C@H](C)[C@@H](O)[C@@H]4O)O[C@H](COC(=O)[C@@H](C)CC)[C@@H](O)[C@@H]3O)[C@@H]2OC(=O)[C@H](C)[C@@H](C)O [ORIZABIN XVIII]	64 µg/mL (≈ 57 µM)	64 µg/mL (≈ 57 µM)	32 µg/mL (≈ 28.5 µM)
C/C=C(\C)C(=O)O[C@H]1[C@H](O)[C@@H](O)[C@H](O[C@@H]2[C@H]3OC(=O)CCCCCCCCC[C@H](CCCCC)O[C@@H]4O[C@H](C)[C@@H](O)[C@H](O)[C@H]4O[C@@H]4O[C@H](COC(=O)[C@@H](C)[C@H](C)O)[C@@H](O)[C@H](O)[C@H]4O[C@H](O[C@H]2C)[C@@H]3OC(=O)[C@@H](C)CC)O[C@@H]1C [ORIZABIN XVII]	32 µg/mL (≈ 28.5 µM)	8 µg/mL (≈ 7.13 µM)	8 µg/mL (≈ 7.13 µM)
C/C=C(\C)C(=O)O[C@H]1[C@H](O)[C@@H](O)[C@H](O[C@@H]2[C@H]3OC(=O)CCCCCCCCC[C@H](CCCCC)O[C@@H]4O[C@H](C)[C@@H](O)[C@H](O)[C@H]4O[C@@H]4O[C@H](COC(=O)[C@H](C)[C@@H](C)O)[C@@H](O)[C@H](O)[C@H]4O[C@H](O[C@H]2C)[C@@H]3OC(=O)[C@@H](C)CC)O[C@@H]1C [ORIZABIN XVI]	128 µg/mL (≈ 114 µM)	8 µg/mL (≈ 7.13 µM)	8 µg/mL (≈ 7.13 µM)
C/C=C(\C)C(=O)O[C@H]1[C@H](O)[C@@H](O)[C@H](O[C@@H]2[C@H]3OC(=O)CCCCCCCCC[C@H](CCCCC)O[C@@H]4O[C@H](C)[C@@H](O)[C@H](O)[C@H]4O[C@@H]4O[C@H](COC(=O)[C@@H](C)CC)[C@@H](O)[C@H](O)[C@H]4O[C@H](O[C@H]2C)[C@@H]3OC(=O)[C@@H](C)[C@H](C)O)O[C@@H]1C [ORIZABIN XV]	512 µg/mL (≈ 457 µM)	16 µg/mL (≈ 14.3 µM)	128 µg/mL (≈ 114 µM)
CCCCC[C@H]1CCCCCCCCCC(=O)O[C@@H]2[C@@H](O[C@@H]3O[C@H](C)[C@@H](OC(=O)[C@@H](C)CC)[C@H](O)[C@H]3O)[C@H](C)O[C@@H](O[C@H]3[C@H](O[C@H]4[C@H](O1)O[C@H](C)[C@@H](O)[C@@H]4O)O[C@H](COC(=O)[C@@H](C)[C@H](C)O)[C@@H](O)[C@@H]3O)[C@@H]2OC(=O)[C@@H](C)CC [ORIZABIN XXI]	64 µg/mL (≈ 57 µM)	16 µg/mL (≈ 14.2 µM)	8 µg/mL (≈ 7.12 µM)
CCCCC[C@H]1CCCCCCCCCC(=O)O[C@@H]2[C@@H](O[C@@H]3O[C@H](C)[C@@H](OC(=O)[C@@H](C)CC)[C@H](O)[C@H]3O)[C@H](C)O[C@@H](O[C@H]3[C@H](O[C@H]4[C@H](O1)O[C@H](C)[C@@H](O)[C@@H]4O)O[C@H](COC(=O)[C@H](C)[C@@H](C)O)[C@@H](O)[C@@H]3O)[C@@H]2OC(=O)[C@@H](C)CC [ORIZABIN XX]	> 512 µg/mL	32 µg/mL (≈ 28.5 µM)	64 µg/mL (≈ 57 µM)
C/C=C(\C)C(=O)O[C@H]1[C@H](O)[C@@H](O)[C@H](O[C@@H]2[C@H]3OC(=O)CCCCCCCCC[C@H](CCCCC)O[C@@H]4O[C@H](C)[C@@H](O)[C@H](O)[C@H]4O[C@@H]4O[C@H](COC(=O)C(C)C)[C@@H](O)[C@H](O)[C@H]4O[C@H](O[C@H]2C)[C@@H]3OC(=O)[C@H](C)[C@@H](C)O)O[C@@H]1C [ORIZABIN X]	32 µg/mL (≈ 28.9 µM)	4 µg/mL (≈ 3.61 µM)	16 µg/mL (≈ 14.4 µM)
CCCCC[C@H]1CCCCCCCCCC(=O)O[C@@H]2[C@@H](O[C@@H]3O[C@H](C)[C@@H](O)[C@H](O)[C@H]3O)[C@H](C)O[C@@H](O[C@H]3[C@H](O[C@H]4[C@H](O1)O[C@H](C)[C@@H](O)[C@@H]4O)O[C@H](CO)[C@@H](O)[C@@H]3O)[C@@H]2OC(=O)[C@@H](C)CC [SCAMMONIN II]	512 µg/mL (≈ 545 µM)	128 µg/mL (≈ 136 µM)	256 µg/mL (≈ 273 µM)
